Series [1] addresses NAD(P)H dehydrogenase [quinone] 1 (Mus musculus) (UniProt Q64669). Briefly: Induction of NQO1 activity in mouse Hepa-1c1c7 cells assessed as induction ratio at 10 uM after 48 hrs by MTT assay relative to control. The format is cell-based. An outline of the steps: (§1)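 Hepa1c1c7 cells, 10,000 per well, 24 h, were then treated 48 h (DMSO ≤0.5%). Digitonin/EDTA lysates were assayed for menadione-dependent MTT-formazan formation using a G6P/G6PDH NADPH-generating mix with FAD at pH 7.4. The reaction ran 5 min, was stopped with dicoumarol, and read at A590. Degree of induction = (A test − blank)/(A control − blank). Ratios were read off the induction–concentration plot at the EROD test concentration.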

In series [2] the target is T1, CYP1A1 (Mus musculus, UniProt P00184).
T1 sequence (P00184 whole entry): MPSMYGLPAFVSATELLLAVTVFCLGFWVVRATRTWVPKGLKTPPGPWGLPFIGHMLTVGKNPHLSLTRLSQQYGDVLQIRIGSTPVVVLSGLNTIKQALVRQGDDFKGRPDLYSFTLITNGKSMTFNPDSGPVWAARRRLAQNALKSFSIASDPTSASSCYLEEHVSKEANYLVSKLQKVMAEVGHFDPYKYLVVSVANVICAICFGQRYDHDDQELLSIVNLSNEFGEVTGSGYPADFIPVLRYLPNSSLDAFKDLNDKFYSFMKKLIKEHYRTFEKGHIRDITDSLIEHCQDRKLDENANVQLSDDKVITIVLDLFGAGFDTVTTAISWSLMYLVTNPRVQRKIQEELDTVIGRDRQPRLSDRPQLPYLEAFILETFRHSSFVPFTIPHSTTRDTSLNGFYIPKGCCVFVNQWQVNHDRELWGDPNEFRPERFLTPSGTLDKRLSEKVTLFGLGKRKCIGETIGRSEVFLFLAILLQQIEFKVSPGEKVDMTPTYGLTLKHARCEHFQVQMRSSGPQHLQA
Briefly: Induction of CYP1A1 activity in mouse Hepa-1c1c7 cells assessed as induction ratio at 10 uM after 48 hrs by EROD assay relative to control. The format is ADME, cell-based. In short, it runs like this:
(§2)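 About 10,000 Hepa1c1c7 cells/well cultured 24 h, then compound (0.5% DMSO final) for 48 h, at roughly 4 × the concentration doubling NQO1 activity. After PBS wash, cells given 5 µM 7-ethoxyresorufin plus 2 mM salicylamide, 37 °C, 40 min; resorufin fluorescence ex 530/em 590 nm, corrected for compound fluorescence. Ratio = (treated − blank)/(DMSO control − blank); mean ± SD, n = 3.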

The nature of series [3]: Cytotoxicity against mouse Hepa-1c1c7 cells after 48 hrs by MTT assay. The format is cell-based. Conditions: hepa-1c1c7, 48 h. In short, it runs like this:
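Murine hepatoma cells in α-MEM with 10% heat- and charcoal-treated fetal calf serum, passages 6–17; MTT read-out as for the cancer lines but with 48 h compound exposure. Highest concentration tested 25 µM. IC50 from survival-versus-concentration curve; mean and SD, n = 3.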
Background: Tetrazolium dyes change colour on reduction, which living cells bring about.

Series [4] relates to MCF7. Nature of the series: Antiproliferative activity against human MCF7 cells after 72 hrs by MTT assay. The format is functional, cell-based. The following applies: MCF7, 72 h. In short, it runs like this: (§3)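 Cells seeded at 10,000 (MCF7), 4000 (HCT116) or 5000 (CCL186) per well and grown 24 h; MCF7 and CCL186 in EMEM with pyruvate, glutamine, 10% FBS; HCT116 in McCoy's 5A with 10% FBS. Compounds from DMSO stocks (≤1% DMSO final), 72 h exposure; MTT 0.5 mg/ml for 3 h, formazan in DMSO read at 590 nm. IC50 from sigmoidal survival curve, three separate occasions.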

Series [5] concerns MCF7. Briefly: Selectivity ratio of IC50 for human CCL186 cells to IC50 for human MCF7 cells. An outline of the steps:
(§4)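 MTT assay. MCF7 and CCL186 cells were grown in EMEM/10% FBS, HCT116 in McCoy's 5A/10% FBS. Seeding was 10,000 (MCF7), 4000 (HCT116) and 5000 (CCL186) cells per well, 24 h. Compound exposure was 72 h, DMSO ≤1% final. MTT 0.5 mg/ml for 3 h, formazan dissolved in DMSO, A590. IC50 came from sigmoidal survival curves, with 3 separate occasions per concentration. Ratio = IC50 CCL186 / IC50 of the cancer line.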

For series [6], the system named is HCT-116. Briefly: Cell cycle arrest in human HCT116 cells released from G1 block assessed as accumulation at G2/M phase at 5 uM after 24 hrs by flow cytometry. The format is functional. For orientation: A flow cytometer gives signals particle by particle.
Series [7] deals with HCT-116. Briefly: Cell cycle arrest in human HCT116 cells released from G2 block assessed as accumulation at G1 phase at 5 uM after 24 hrs by flow cytometry. The class given is functional.
The subject of series [8] is HCT-116. Briefly: Cell cycle arrest in human HCT116 cells released from G1 block assessed as accumulation at S phase at 5 uM after 24 hrs by flow cytometry. The class given is functional.
In series [9] the test system is HCT-116. Nature of the series: Cell cycle arrest in human HCT116 cells released from G2 block assessed as accumulation at sub G1 phase at 5 uM after 24 hrs by flow cytometry. The class given is functional.
Series [10] has as its system HCT-116. Briefly: Cell cycle arrest in human HCT116 cells released from G2 block assessed as accumulation at S phase at 5 uM after 24 hrs by flow cytometry. The class given is functional.
Series [11] concerns HCT-116. Briefly: Cell cycle arrest in human HCT116 cells released from G1 block assessed as accumulation at sub G1 phase at 5 uM after 24 hrs by flow cytometry. The class given is functional.
Series [12] concerns HCT-116. Nature of the series: Cell cycle arrest in human HCT116 cells released from G1 block assessed as accumulation at G1 phase at 5 uM after 24 hrs by flow cytometry. The format is functional.
The subject of series [13] is HCT-116. Nature of the series: Cell cycle arrest in human HCT116 cells released from G2 block assessed as accumulation at G2/M phase at 5 uM after 24 hrs by flow cytometry. The class given is functional.
Series [14] concerns HCT-116. Nature of the series: Antiproliferative activity against human HCT116 cells after 72 hrs by MTT assay. The format is functional, cell-based. The following applies: HCT-116, 72 h. In short, it runs like this:
as §3

A short description of series [15]: Antiproliferative activity against human CCL186 cells after 72 hrs by MTT assay. The following applies: CCL186, 72 h. The class given is cell-based. An outline of the steps:
as §3

Series [16] is described as follows: Selectivity ratio of IC50 for human CCL186 cells to IC50 for human HCT116 cells. Conditions: CCL186 cells and HCT116 cells, read-out: Ratio IC50. The format is ADME, cell-based, HCT-116. In short, it runs like this:
as §4

Series [17] relates to HCT-116. Nature of the series: Cell cycle arrest in human HCT116 cells released from G1 block assessed as accumulation at G1 phase at 10 uM after 24 hrs by flow cytometry. The format is functional.
The subject of series [18] is HCT-116. Briefly: Cell cycle arrest in human HCT116 cells released from G1 block assessed as accumulation at S phase at 10 uM after 24 hrs by flow cytometry. The format is functional.
In series [19] the test system is HCT-116. Briefly: Cell cycle arrest in human HCT116 cells released from G1 block assessed as accumulation at sub G1 phase at 10 uM after 24 hrs by flow cytometry. The class given is functional.
In series [20] the test system is HCT-116. Nature of the series: Cell cycle arrest in human HCT116 cells released from G2 block assessed as accumulation at G1 phase at 10 uM after 24 hrs by flow cytometry. The class given is functional.
In series [21] the test system is HCT-116. Nature of the series: Cell cycle arrest in human HCT116 cells released from G2 block assessed as accumulation at G2/M phase at 10 uM after 24 hrs by flow cytometry. The class given is functional.
The test system of series [22] is HCT-116. Briefly: Cell cycle arrest in human HCT116 cells released from G2 block assessed as accumulation at S phase at 10 uM after 24 hrs by flow cytometry. The format is functional.
In series [23] the test system is HCT-116. Nature of the series: Cell cycle arrest in human HCT116 cells released from G1 block assessed as accumulation at G2/M phase at 10 uM after 24 hrs by flow cytometry. The format is functional.
Series [24] has as its system HCT-116. Briefly: Cell cycle arrest in human HCT116 cells released from G2 block assessed as accumulation at sub G1 phase at 10 uM after 24 hrs by flow cytometry. The class given is functional.
For series [25], the target named is NAD(P)H dehydrogenase [quinone] 1 (Mus musculus) (UniProt Q64669). Nature of the series: Induction of NQO1 activity in mouse Hepa-1c1c7 cells assessed as induction ratio at 0.5 uM after 48 hrs by MTT assay relative to control. The class given is cell-based. In short, it runs like this: as §1
Chain of NAD(P)H dehydrogenase [quinone] 1 (Mus musculus) (Q64669 whole entry): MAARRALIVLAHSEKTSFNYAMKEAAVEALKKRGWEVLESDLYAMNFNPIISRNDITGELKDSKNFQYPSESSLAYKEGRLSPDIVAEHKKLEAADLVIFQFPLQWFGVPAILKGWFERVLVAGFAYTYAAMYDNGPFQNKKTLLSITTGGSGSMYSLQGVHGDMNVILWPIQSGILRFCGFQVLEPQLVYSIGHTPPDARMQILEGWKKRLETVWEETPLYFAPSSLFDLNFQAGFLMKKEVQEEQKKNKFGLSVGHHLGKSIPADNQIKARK
For series [26], the target named is T1, CYP1A1. Nature of the series: Induction of CYP1A1 activity in mouse Hepa-1c1c7 cells assessed as induction ratio at 0.5 uM after 48 hrs by EROD assay relative to control. The class given is ADME, cell-based. An outline of the steps: as §2

Each structure is given as a SMILES string. Bounds are passed on as bounds.

By fold induction is commonly meant the signal under treatment as a multiple of the control signal. The IC50 is the concentration needed to halve the response being measured. A low value points to higher potency. On to `O=C1Nc2ccccc2/C1=C\c1cc(O)ccc1O`, for which the Ratio in series [1] worked out at 7.69. For the same compound, in series [2], the fold induction at 48 h, 10 µM turned out to be 2.87. This compound also had an IC50 in series [3] greater than 25 µM.

As for `COc1ccc(/C=C2/C(=O)Nc3ccccc32)c(OC)c1`, the concentration for half-maximal inhibition (IC50) worked out at 3.3 µM in series [4], 11.1 µM in [3], 8.8 µM in series [14] and 5.8 µM in series [15]. Also, in [5], the “Ratio IC50” value came out at 0.7. The Activity came to 58.82% in series [6]; 34.66% in series [7]; 12.37% in [8]; 12.49% in [9]; 13.43% in [10]; 2.64% in [11]. The results for the Activity in series [12] and in [13] were 26.14% and 39.43%, respectively. Moreover, in series [16], the selectivity ratio was determined as 1.8.

As to `COc1cccc(OC)c1/C=C1/C(=O)Nc2ccccc21`, the Activity in series [17] is listed as 20.86%; in series [18] it was 16%; in series [19] it was 3.52%; in series [20], 32.97%; in [21], 44.99%; in [22], 12.42%. For the same compound, the Activity is reported as 59.63% in series [23] and 9.51% in series [24]. In addition, the IC50 was found to be 6.2 µM in [4], 13.9 µM in [3], 4.8 µM in series [14] and 17.8 µM in [15]. For the same compound, in [5], the “Ratio IC50” value is listed as 3.7. In series [16], the selectivity ratio is 2.9.

Take `COc1ccc2c(c1)NC(=O)/C2=C/c1cccc(C(F)(F)F)c1`: the IC50 in series [4] was 3.8 µM; in [3], 2.6 µM; in [14] it was 1.9 µM; in series [15] it was 5.4 µM. Besides, the Ratio in [25] turned out to be 4.22. For the same compound, the “Ratio IC50” value in series [5] stood at 2.8. The Activity in [6] came to 59.16%; in series [7], 30.55%; in series [8] it was 19.12%; in [9], 20.69%; in series [10], 17.96%; in series [11] it was 4.39%. In addition, the Activity was 17.5% in [12] and 31.58% in [13]. For the same compound, the fold induction at 48 h, 0.5 µM in series [26] amounted to 1.36. The selectivity ratio in series [16] came out at 1.4.

The record behind these values is ChEMBL document CHEMBL1153905, “Functionalized 3-benzylidene-indolin-2-ones: inducers of NAD(P)H-quinone oxidoreductase 1 (NQO1) with antiproliferative activity” (Bioorg Med Chem, 2009).
